Converted amounts (≈) assume the structure as drawn.
How the values were obtained:
Cavia porcellus [1] = species: Cavia porcellus; experiment: In vitro relative anticholinergic potential in isolated guinea pig trachea; type: functional
Method in brief: (§1)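 Guinea pig trachea in Krebs' solution at 37.5 °C, 95% O2/5% CO2, pH 7.4, 2 g resting tension. Cumulative carbachol log dose-response curve (3-fold steps) run before and 30 min after adding antagonist at 1 mM. […] Tukey test on log2 dose ratios.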

[2] = Terminal half life in Rhesus monkeys at the dose of 30 mg/kg.; type: ADME, organism-based, Macaca mulatta; set-up: dose 30 mg/kg; conditions: rhesus monkey, in vivo
Method in brief: (§2)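 Male rhesus monkeys dosed intravenously at 30 mg/kg. Plasma sampled from 0.08–0.1 h up to 6–8 h; urine collected over 0–6/8 and 6/8–24 h. Samples measured by microbiological assay.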

Streptococcus pyogenes [3] = experiment: Antibacterial activity against Streptococcus pyogenes; type: functional
[4] = Terminal half life in dogs at the dose of 20 mg/kg.; type: ADME, organism-based, Canis lupus familiaris; set-up: dose 20 mg/kg; conditions: dog, in vivo
Method in brief: (§3)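 Overnight-fasted female mongrel dogs with a Foley bladder catheter; bolus into the cephalic vein. Plasma and urine collected before dosing and over 24 h after. Antibacterial activity measured by microbiological assay.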

Enterobacter cloacae [5] = experiment: Antibacterial activity against Enterobacter cloacae EB5; type: functional
Staphylococcus aureus [6] = experiment: Antibacterial activity against penicillin G resistance Staphylococcus aureus; type: functional
Monkey = experiment: Percent of dose in Rhesus monkeys urine at the dose of 30 mg/kg.; type: functional, Cercopithecidae; method in brief: as §2
Pseudomonas aeruginosa [7] = experiment: Antibacterial activity against Pseudomonas aeruginosa PS18; type: functional
Klebsiella pneumoniae [8] = experiment: microbe, parasite or virus in culture; type: functional; conditions: Klebsiella pneumoniae; read-out: MIC
Pseudomonas aeruginosa [9] = experiment: Antibacterial activity against Pseudomonas aeruginosa X528; type: functional
Enterobacter cloacae [10] = experiment: (§4) Antibacterial activity against Enterobacter cloacae 265A; type: functional
Enterococcus faecium = experiment: Antibacterial activity against Enterococcus faecium; type: functional; conditions: Enterococcus faecium; read-out: MIC
Staphylococcus aureus [11] = experiment: Antibacterial activity against penicillin G susceptible Staphylococcus aureus; type: functional
Serratia marcescens = experiment: Antibacterial activity against Serratia marcescens SE3; type: functional
[12] = Terminal half life in dogs at the dose of 10 mg/kg.; type: ADME, organism-based, Canis lupus familiaris; set-up: dose 10 mg/kg; conditions: dog, in vivo; method in brief: as §3
[13] = Terminal half life in Rhesus […] the dose of 30 mg/kg.; type: ADME, organism-based, Macaca mulatta; set-up: dose 30 mg/kg; conditions: rhesus monkey
Method in brief: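 Male rhesus monkeys, 4 per compound, given a single intravenous dose of 30 mg/kg. […] Plasma and urine antibiotic levels measured by microbiological assay. Terminal half-life reported in min.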

Staphylococcus aureus [14] = experiment: In vivo efficacy against Staphylococcus aureus infections in mice; type: functional; conditions: Staphylococcus aureus; read-out: MIC
Enterobacter cloacae [15] = experiment: In vitro relative hydrolysis rate against Enterobacter Ia; type: functional
Method in brief: (§5)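 Spectrophotometric hydrolysis at 265 nm, substrate exposed to partially purified cell-free β-lactamase preparations; rate expressed as percentage of the cephaloridine rate.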

Escherichia coli [16] = experiment: In vivo efficacy against Escherichia coli infections in mice; type: functional; conditions: Escherichia coli; read-out: MIC
Pseudomonas aeruginosa [17] = experiment: In vitro relative hydrolysis rate against Pseudomonas Id; type: functional; method in brief: as §5
Staphylococcus aureus [18] = experiment: (§6) In vivo efficacy against Staphylococcus aureus infected mice treated at 1 hr and 5 hr post infection; type: functional; conditions: Staphylococcus aureus; read-out: ED50
Klebsiella pneumoniae [19] = experiment: Antibacterial activity against Klebsiella pneumoniae X26; type: functional
Escherichia coli [20] = experiment: (§7) In vivo efficacy against Escherichia coli infected mice treated at 1 hr and 5 hr post infection; type: functional; conditions: Escherichia coli; read-out: ED50
Streptococcus pneumoniae = experiment: Antibacterial activity against Streptococcus pneumoniae; type: functional
Escherichia coli [21] = experiment: In vitro relative hydrolysis rate against Escherichia coli IIIa; type: functional; method in brief: as §5
Canis familiaris [22] = experiment: Percent of dose in dogs urine at the dose of 15 mg/kg.; type: functional, Canis lupus familiaris; method in brief: as §3
Escherichia coli [23] = experiment: Antibacterial activity against Escherichia coli EC14; type: functional
Staphylococcus aureus [24] = experiment: In vitro relative hydrolysis rate against Staphylococcus aureus; type: functional; method in brief: as §5
Pseudomonas aeruginosa [25] = experiment: (§8) In vivo efficacy against Pseudomonas aeruginosa infected mice treated at 1 hr and 5 hr post infection; type: functional; conditions: Pseudomonas aeruginosa; read-out: ED50
Escherichia coli [26] = experiment: Antibacterial activity against Escherichia coli TEM; type: functional
Cavia porcellus [27] = species: Cavia porcellus; experiment: In vitro relative anticholinergic activity in isolated guinea pig trachea; type: functional; conditions: read-out: pA2 (converted); method in brief: as §1
[28] = Terminal half life in dogs at the dose of 30 mg/kg.; type: ADME, organism-based, Canis lupus familiaris; set-up: dose 30 mg/kg; conditions: dog, in vivo; method in brief: as §3
Klebsiella pneumoniae [29] = experiment: In vitro relative hydrolysis rate against Klebsiella IV; type: functional; method in brief: as §5
Canis familiaris [30] = experiment: Percent of dose in dogs urine at the dose of 30 mg/kg.; type: functional, Canis lupus familiaris; method in brief: as §3
[31] = Terminal half life in dogs at the dose of 15 mg/kg.; type: ADME, organism-based, Canis lupus familiaris; set-up: dose 15 mg/kg; conditions: dog, in vivo; method in brief: as §3
[32] = In vitro dose required for anticholinergic activity in isolated guinea pig trachea; type: functional
Pseudomonas aeruginosa [33] = experiment: In vivo efficacy against Pseudomonas aeruginosa infections in mice; type: functional; conditions: Pseudomonas aeruginosa; read-out: MIC
Mus musculus [34] = experiment: as §7; type: functional
Method in brief: (§9)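 Mice given lethal experimental infections, with treatment at 1 and 5 h postinfection; ED50 expressed as mg/kg × 2.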

Mus musculus [35] = experiment: as §8; type: functional; method in brief: as §9
Mus musculus [36] = experiment: as §6; type: functional; method in brief: as §9
Streptococcus pyogenes [37] = experiment: Antibacterial activity against Streptococcus pyogenes
Bacteria = experiment: as §4
[38] = Streptococcus pyogenes, read-out: MIC
[39] = Enterobacter cloacae, read-out: MIC
[40] = Staphylococcus aureus, read-out: MIC
[41] = Pseudomonas aeruginosa, read-out: MIC
[42] = Serratia marcescens, read-out: MIC
[43] = Klebsiella pneumoniae, read-out: MIC
[44] = Streptococcus pneumoniae, read-out: MIC
[45] = Escherichia coli, read-out: MIC

| Compound | RAP (Cavia porcellus [1]) | MIC (Streptococcus pyogenes [3]; [38]) [µg/mL] | MIC (Enterobacter cloacae [5]; [39]) [µg/mL] | MIC (Staphylococcus aureus [6]; [40]) [µg/mL] | Dose (Monkey) [%] | MIC (Pseudomonas aeruginosa [7]; [41]) [µg/mL] | MIC (Klebsiella pneumoniae [8]) [µg/mL] | MIC (Pseudomonas aeruginosa [9]; [41]) [µg/mL] | MIC (Enterobacter cloacae [10]; [39]) [µg/mL] | MIC (Enterococcus faecium) [µg/mL] | MIC (Staphylococcus aureus [11]; [40]) [µg/mL] | MIC (Serratia marcescens; [42]) [µg/mL] | MIC (Klebsiella pneumoniae [19]; [43]) [µg/mL] | MIC (Streptococcus pneumoniae; [44]) [µg/mL] | MIC (Escherichia coli [23]; [45]) [µg/mL] | MIC (Escherichia coli [26]; [45]) [µg/mL] | further results |
| --- | --- | --- | --- | --- | --- | --- | --- | --- | --- | --- | --- | --- | --- | --- | --- | --- | --- |
| CO/N=C(\C(=O)N[C@@H]1C(=O)N2C(C(=O)[O-])=C(C[n+]3ccc4ncn(C)c4c3)CS[C@H]12)c1csc(N)n1 | 1 | 0.008 (≈ 0.0151 µM) | 0.125 (≈ 0.236 µM) | 2 (≈ 3.78 µM) | 52 | 8 (≈ 15.1 µM) | 8 (≈ 15.1 µM) | 2 (≈ 3.78 µM) | 8 (≈ 15.1 µM) | 128 (≈ 242 µM) | 2 (≈ 3.78 µM) | 0.125 (≈ 0.236 µM) | – | – | – | – | half-life [2]: 1.08 h; half-life [4]: 1.17 h; half-life [12]: 1.27 h |
| CC(C)(O/N=C(\C(=O)N[C@@H]1C(=O)N2C(C(=O)[O-])=C(C[n+]3ccccc3)CS[C@H]12)c1csc(N)n1)C(=O)O [CEFTAZIDIME] | 1 | – | – | – | 64 | 4 (≈ 7.32 µM) | 1 (≈ 1.83 µM) | 2 (≈ 3.66 µM) | 64 (≈ 117 µM) | > 128 | – | 0.5 (≈ 0.915 µM) | – | – | – | – | half-life [13]: 0.933 h |
| CO/N=C(\C(=O)N[C@@H]1C(=O)N2C(C(=O)[O-])=C(C[n+]3ccc4sccc4c3)CS[C@H]12)c1csc(N)n1 | 100 | < 0.008 | 0.06 (≈ 0.113 µM) | 2 (≈ 3.77 µM) | – | 4 (≈ 7.54 µM) | 2 (≈ 3.77 µM) | 2 (≈ 3.77 µM) | 4 (≈ 7.54 µM) | > 128 | 1 (≈ 1.88 µM) | 0.125 (≈ 0.236 µM) | 0.015 (≈ 0.0283 µM) | 0.015 (≈ 0.0283 µM) | 0.015 (≈ 0.0283 µM) | 0.03 (≈ 0.0565 µM) | MIC (Staphylococcus aureus [14]): 1 µg/mL (≈ 1.88 µM); Hydrolysis rate (Enterobacter cloacae [15]): 0.6; MIC (Escherichia coli [16]): < 0.008 µg/mL; Hydrolysis rate (Pseudomonas aeruginosa [17]): 0.3; ED50 (Staphylococcus aureus [18]): 0.4 mg/kg; ED50 (Escherichia coli [20]): 0.02 mg/kg; Hydrolysis rate (Escherichia coli [21]): 0.3; Dose (Canis familiaris [22]): 55%; Hydrolysis rate (Staphylococcus aureus [24]): 7.8; ED50 (Pseudomonas aeruginosa [25]): 6.3 mg/kg; Kb (Cavia porcellus [27]): 43.7 µM; half-life [28]: 1.5 h; Hydrolysis rate (Klebsiella pneumoniae [29]): 3.4; Dose (Canis familiaris [30]): 58%; half-life [31]: 1.75 h; Dose ratio [32]: 23.67; MIC (Pseudomonas aeruginosa [33]): 2 µg/mL (≈ 3.77 µM) |
| CO/N=C(\C(=O)N[C@@H]1C(=O)N2C(C(=O)[O-])=C(C[n+]3cccc(CC(=O)O)c3)CS[C@H]12)c1csc(N)n1 (stereo in doubt; 6) | – | – | – | – | – | – | – | – | – | – | – | – | – | – | – | – | ED50 (Mus musculus [34]): 0.13 mg/kg; MIC (Streptococcus pyogenes [3]): 0.015 µg/mL (≈ 0.0282 µM); MIC (Enterobacter cloacae [5]): 0.5 µg/mL (≈ 0.939 µM); MIC (Klebsiella pneumoniae [19]): 0.015 µg/mL (≈ 0.0282 µM); MIC (Staphylococcus aureus [6]): 4 µg/mL (≈ 7.51 µM); MIC (Pseudomonas aeruginosa [7]): 32 µg/mL (≈ 60.1 µM); MIC (Streptococcus pneumoniae): 0.015 µg/mL (≈ 0.0282 µM); ED50 (Mus musculus [35]): > 50 mg/kg; MIC (Pseudomonas aeruginosa [9]): 8 µg/mL (≈ 15 µM); MIC (Escherichia coli [23]): 0.015 µg/mL (≈ 0.0282 µM); MIC (Escherichia coli [26]): 0.03 µg/mL (≈ 0.0563 µM); MIC (Enterobacter cloacae [10]): >128 µg/mL; MIC (Staphylococcus aureus [11]): 4 µg/mL (≈ 7.51 µM); MIC (Serratia marcescens): 0.25 µg/mL (≈ 0.469 µM); ED50 (Mus musculus [36]): 7.8 mg/kg |
| CO/N=C(\C(=O)N[C@@H]1C(=O)N2C(C(=O)[O-])=C(C[n+]3cccc4ncccc43)CS[C@H]12)c1csc(N)n1 | – | – | 0.25 (≈ 0.476 µM) | 4 (≈ 7.61 µM) | – | 8 (≈ 15.2 µM) | 4 (≈ 7.61 µM) | 4 (≈ 7.61 µM) | 8 (≈ 15.2 µM) | > 128 | 2 (≈ 3.81 µM) | 0.5 (≈ 0.951 µM) | 0.06 (≈ 0.114 µM) | 0.06 (≈ 0.114 µM) | 0.06 (≈ 0.114 µM) | 0.125 (≈ 0.238 µM) | MIC (Streptococcus pyogenes [37]): 0.03 µg/mL (≈ 0.0571 µM) |
| CO/N=C(\C(=O)N[C@@H]1C(=O)N2C(C(=O)[O-])=C(C[n+]3cccc(CC(=O)O)c3)CS[C@H]12)c1csc(N)n1 (stereo in doubt; 17) | – | – | – | – | – | – | – | – | – | – | – | – | – | – | – | – | MIC (Bacteria): 32 µg/mL (≈ 60.1 µM) |
| CO/N=C(\C(=O)N[C@@H]1C(=O)N2C(C(=O)[O-])=C(C[n+]3cccc4c3CCC4)CS[C@H]12)c1csc(N)n1 [CEFPIROME] | 4 | 0.008 (≈ 0.0155 µM) | 0.06 (≈ 0.117 µM) | 1 (≈ 1.94 µM) | 61 | 8 (≈ 15.5 µM) | 4 (≈ 7.77 µM) | 2 (≈ 3.89 µM) | 0.5 (≈ 0.972 µM) | 8 (≈ 15.5 µM) | 1 (≈ 1.94 µM) | 0.125 (≈ 0.243 µM) | 0.015 (≈ 0.0291 µM) | 0.015 (≈ 0.0291 µM) | 0.015 (≈ 0.0291 µM) | 0.03 (≈ 0.0583 µM) | half-life [2]: 1.13 h; Dose ratio [32]: 1.76 |
